Screening data (PubChem)
Most compounds without a hit are left out; they make up all but 3.4% or so of the library.
LANA-H2B inh: blockers of LANA interaction with H2A/H2B – biochemical, FP readout, HTS, primary screen | Protein LANA1 (Human herpesvirus 8 type P (isolate GK18)), Q9QR71 | cell-free LANA-H2A/H2B peptide, fluorescence polarization | inhibition, % (no concentration beside the values) | 320,000 tested, 0.6% active; in the data active means inhibition mostly above about 10%, no sharp cut-off; inactive means mostly below about 6.7%
TAAR1 agonist: human TAAR1 agonists, primary screen, Fluo-8 calcium fluorescence, CHO RD-HGA16 cells; vehicle wells 0%, saturating PEA agonist 100%; activation, % at 3 µM; 360,000 tested, 0.99% active;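 active means activation above the mean activation of all test compounds in the run plus 3 SD, cut at about 38% in these data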
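Assay system: CHO-derived RD-HGA16 cells with stable Gα16 and human TAAR1; timing: 17-24 h seeding, 75 min 37 °C dye, 30 min RT; read-out: % activation from peak over basal fluorescence ratio, DMSO-to-PEA scaled; measured by: kinetic Fluo-8 calcium fluorescence; benchmarks: low control DMSO, high control PEA (EC100); doses: 3 µM single concentration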
TAAR1 antag: human TAAR1 antagonists, primary screen, Fluo-8 calcium fluorescence, CHO RD-HGA16 cells; antagonist; Trace amine-associated receptor 1 (Homo sapiens), Q96RJ0; 360,000 tested, 1.5% active; AID 624466, 2012; inhibition, % at 3 µM;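 active means inhibition above a per-plate cutoff, the mean inhibition of test compounds on that plate plus 3 SD, cut at about 49% in these data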;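 further: 0% = DMSO plus EC80 beta-PEA response and 100% = DMSO alone without agonist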
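Test system: RD-HGA16 CHO cells with stable hTAAR1 and Gα16 / Probe or stimulus: EC80 β-phenethylamine stimulus / Times: seeding 17-24 h prior, 75-min 37 °C, 30-min RT dye loading / Detection: Fluo-8 calcium-sensitive fluorescence / Read-out basis: % inhibition scaled between DMSO and EC80 PEA controls / Repeats: singlicate, one well per test compound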
GPR7 antag: GPR7 receptor antagonists, primary screen, cell-based, fluorescence, single concentration; Neuropeptides B/W receptor type 1 (Homo sapiens), P48145; GPR7-expressing cells, fluorescence antagonist assay; 290,000 tested, 1.1% active; inhibition, % at 4.4 µM; in the data active means inhibition above about 16%, passing the limit was not always enough;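 further: cells stimulated with the agonist NPW; 0% = agonist with vehicle and 100% = vehicle without agonist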
zfTRPN1 agonist: zebrafish TRPN1 channel agonists, primary screen, cell-based, HEK293, calcium fluorescence. transient receptor potential cation channel N1 (TRPN1/NompC), Danio rerio. HEK293 zebrafish TRPN1-YFP, Fluo-8 calcium fluorescence; 100% = response to 87 µM carbachol. activation, % at 3 µM. 220,000 tested, 0.18% active;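 active means activation above its plate's cutoff, the mean activation of test wells on that plate plus 3 SD, cut at about 19% in these data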;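 further: 0% = DMSO alone and 100% = 87 µM carbachol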
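Material: zebrafish TRPN1-YFP in HEK293 cells. Doses: one dose of 3 µM, 0.3% DMSO. Incubation: dye 1 h 37 °C plus 30 min RT. Measured by: intracellular calcium fluorescence with Fluo-8.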
TRPML3 ag: human TRPML3 channel agonists, primary screen, cell-based, HEK293 TRPML3-YFP, Fluo-8 calcium fluorescence, 3 µM | Mucolipin-3 (Homo sapiens), Q8TDD5 | 100% = the carbachol control signal | activation, % at 3 µM | 220,000 tested, 0.29% active | AID 1448, 2008;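 active means activation above its plate's cutoff, the mean activation of the plate's test wells plus 3 SD, cut at about 12% in these data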;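 further: 0% = DMSO only wells and 100% = carbachol wells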
Target sequence (Q8TDD5 whole entry, looked up): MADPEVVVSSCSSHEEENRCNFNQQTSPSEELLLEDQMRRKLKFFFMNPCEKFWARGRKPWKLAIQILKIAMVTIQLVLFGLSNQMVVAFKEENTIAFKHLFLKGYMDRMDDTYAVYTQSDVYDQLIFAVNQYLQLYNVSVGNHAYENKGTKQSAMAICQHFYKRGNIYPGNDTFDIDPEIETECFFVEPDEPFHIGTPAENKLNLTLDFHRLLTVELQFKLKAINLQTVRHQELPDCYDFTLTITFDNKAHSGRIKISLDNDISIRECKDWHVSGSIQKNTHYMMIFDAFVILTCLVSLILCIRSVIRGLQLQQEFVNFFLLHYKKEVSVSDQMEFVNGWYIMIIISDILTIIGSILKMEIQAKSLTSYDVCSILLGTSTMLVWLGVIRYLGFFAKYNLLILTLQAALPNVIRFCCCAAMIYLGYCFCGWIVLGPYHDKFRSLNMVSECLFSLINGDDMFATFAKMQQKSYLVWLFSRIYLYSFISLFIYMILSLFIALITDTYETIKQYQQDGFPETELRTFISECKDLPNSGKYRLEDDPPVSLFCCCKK
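Material: HEK293 cells stably carrying human TRPML3-YFP; compound dosing: single dose, 3 µM final nominal compound, 0.3% DMSO final; incubation: 1-h 37 °C dye load, 5-s basal, 120-s post-compound reads; technique: Fluo-8 intracellular calcium fluorescence, excitation 470-495 nm, emission 515-575 nm; read-out basis: percent activation from peak-to-basal fluorescence ratio, scaled between DMSO and carbachol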
nonsel antag count: nonselective antagonists in TAAR1 counter-screen cells, counter-screen for hTAAR1 antagonist project, cell-based, fluorescence, calcium. inhibition, % at 3 µM. AID 651780, 2012. shares compounds with TAAR1 antag. counterscreen cell line, antagonist mode. 2,400 tested, 77% active; in the data active means inhibition above about 22%;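 further: CHO-Ga16 host cells stimulated with ATP at an EC80 level; 0% = agonist EC80 plus vehicle and 100% = vehicle without agonist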
TAAR1 ant conf: human TAAR1 antagonists, retest of hits, confirmation, cell-based, fluorescence; TAAR1-expressing cells, fluorescence antagonist read-out; inhibition, % at 3 µM; shares compounds with TAAR1 antag; AID 651785, 2012; 2,400 tested, 40% active; in the data active means inhibition above about 49%;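 further: CHO-Ga16 host cells challenged with agonist PEA near its EC80; 0% = agonist at EC80 plus vehicle and 100% = vehicle with no agonist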
Ga16 ag counter: calcium activation in Ga16-expressing cells, counter-screen for TAAR1 antagonist project, cell-based, fluorescence | 2,400 tested, 18% active | agonist counterscreen | activation, % at 3 µM | shares compounds with TAAR1 antag; in the data active means activation above about 12%;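 further: 0% = vehicle wells and 100% = saturating stimulus response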
TAAR1 ag count: TAAR1 activation by candidate antagonists – cell-based, fluorescence, counter-screen for TAAR1 antagonist project; activation, % at 3 µM; hTAAR1 cell line, agonist mode; shares compounds with TAAR1 antag; 2,400 tested, 2% active; AID 651955, 2012; in the data active means activation above about 37%;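 further: CHO cells stably expressing TAAR1 with calcium dye readout; 0% = DMSO vehicle and 100% = full agonist response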
* marks the source's active call; other numbers are inactive results; x = no result shown.

SMILES | LANA-H2B inh | TAAR1 agonist | TAAR1 antag | GPR7 antag | zfTRPN1 agonist | TRPML3 ag | nonsel antag count | TAAR1 ant conf | Ga16 ag counter | TAAR1 ag count
CC(C)(C)OC(=O)NCc1ccc(CNC(=O)c2nc[nH]c2C(=O)N2CCN(C(=O)OC(C)(C)C)CC2)cc1 | 4 | 26 | 61* | x | x | x | 35* | 52* | 16* | 19
COC(=O)C1=C(C)N(C)C(=NCc2cccc(C(F)(F)F)c2)NC1c1ccc(C(F)(F)F)cc1 (centres undefined) | x | 27 | 51* | x | x | x | 33* | 40 | 13* | 26
O=C(Cn1nnc(-c2ccccc2Cl)n1)N1CCCCC1 | 3 | 1 | -9 | -10 | x | x | x | x | x | x
COc1cccc(C(c2nnnn2C2CCCC2)N2CCN(C/C=C/c3ccccc3)CC2)c1OC (centres undefined) | x | 2 | -24 | x | x | x | x | x | x | x
CCCc1cc(=O)n2[nH]c(C)nc2n1 | 0 | 8 | 2 | 1 | 1 | 1 | x | x | x | x
O=C(NCCc1ccccc1)c1cccs1 | -3 | 15 | 6 | 4 | 0 | 0 | x | x | x | x
Cc1ccc(S(=O)(=O)c2ccc(C)cc2)cc1 | 1 | 4 | 1 | -8 | 0 | 4 | x | x | x | x
O=C(CSc1nnc(NC(=O)C2CCC2)s1)Nc1ccccc1Br | -1 | -1 | -8 | -8 | x | x | x | x | x | x
CCCOc1ccc(C2/C(=C(/O)c3ccc(F)cc3)C(=O)C(=O)N2CCCN(C)C)cc1 (centres undefined) | 8 | 4 | 5 | -12 | 2 | 0 | x | x | x | x
COc1ccc(NC(=O)C2CCCN(S(=O)(=O)c3cccc4cccnc34)C2)c(OC)c1 (centres undefined) | -4 | 7 | 65* | -12 | 0 | -1 | 23* | 29 | 7 | 7
C[C@@H]1ON(C)[C@H]2C[C@H]3c4[nH]c5cccc(-c6ccc7c(c6)OCO7)c5c4CCN3C(=O)[C@@H]12 | x | 9 | 56* | x | x | x | 23* | 40 | 7 | 10
[2H]c1c([2H])c([2H])c(-c2nc(N3CCCCCC3)sc2C(=O)c2ccccc2)c([2H])c1[2H] | 1 | 15 | 62* | 4 | 0 | -1 | 11 | 16 | 0 | 1
COc1ccccc1N(CC(=O)N1CCc2ccccc2C1)S(C)(=O)=O | 2 | 10 | -7 | -10 | 1 | -1 | x | x | x | x
O=C1OC(c2ccccc2)(c2cc(Br)ccc2O)c2ccccc21 (centres undefined) | x | 8 | 63* | x | x | x | 28* | 46 | 6 | 21
CCCCOc1cccc2c(=O)n(CC(=O)Nc3ccc4c(c3)OCCO4)ccc12 | x | 21 | 71* | x | x | x | 43* | 88* | 13* | 28
O=C(C/C=N\OCc1ccc([N+](=O)[O-])cc1)Nc1ccccc1 | -7 | 11 | -22 | -3 | -1 | 0 | x | x | x | x
CCOc1ccc(OCCSc2nnnn2-c2ccccc2)cc1 | -3 | 14 | 29 | 0 | -1 | -1 | x | x | x | x
